From article PMC3949125 (Proteins, 2013)

Key:
[1] = target: human BCL2 (residues 1–218) (Homo sapiens, UniProt P10415); assay: Isothermal titration calorimetry of BECN1 BH3D-derived peptides binding to BCL2; conditions: ITC, 25°C, pH 7.5
How it was run: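 Soluble human BCL2 (1–218, C-terminal transmembrane helix removed) and synthetic BH3D-derived peptides (HPLC-purified >95%, mass confirmed by electrospray MS) were co-dialysed against 50 mM HEPES pH 7.5, 150 mM NaCl, 2 mM β-mercaptoethanol. BCL2 sat in the cell and peptide was titrated in at 25°C over 25 injections. Kd came from fitting an independent binding model.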

[2] = target: Soluble human BCL2 (residues 1-218), lacking the C-terminal transmembrane helix (human, UniProt P10415 1-218); assay: ITC
Sequence of Soluble human BCL2 (residues 1-218), lacking the C-terminal transmembrane helix (P10415 1-218): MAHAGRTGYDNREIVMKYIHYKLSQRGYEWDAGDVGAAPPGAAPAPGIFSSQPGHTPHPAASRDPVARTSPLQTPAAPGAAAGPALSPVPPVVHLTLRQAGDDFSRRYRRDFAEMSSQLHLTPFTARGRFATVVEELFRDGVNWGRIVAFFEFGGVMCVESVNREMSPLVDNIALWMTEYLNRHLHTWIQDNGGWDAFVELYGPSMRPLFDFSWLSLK

Sequence of human BCL2 (residues 1–218) (P10415 1-218): as above

| Molecule | Binding to BCL2 (in words) [1] | dH [2] | other results |
| --- | --- | --- | --- |
| L116A: BECN1 BH3D-derived peptide with Ala substitution of L116 (DGGTMENLSRRAKVTGDLFDIMSGQT) [Mutant L116A] | abolished | – | – |
| F123A: BECN1 BH3D-derived peptide with Ala substitution of F123 (DGGTMENLSRRLKVTGDLADIMSGQT) [Mutant F123A] | abolished | – | – |
| G120E+D121A: BECN1 BH3D-derived peptide with double G120E+D121A substitution (DS) (DGGTMENLSRRLKVTEALFDIMSGQT) | abolished | – | Binding to BCL2 (in words) ([1]; listed as DS BH3D): does not bind |
| L112A: BECN1 BH3D-derived peptide with Ala substitution of L112 (DGGTMENASRRLKVTGDLFDIMSGQT) [Mutant L112A] | abolished | – | – |
| DGGTMENLSRRLKVTGDLFDIMSGQT [human BECN1 BH3D peptide (residues 105-130)] | – | -4.25 ± 1.55 kcal/mol | Kd [2]: 10.4 ± 3.5 µM |
| DGGTAENLSRRLKVTGDLFDIMSGQT (peptide, UniProt Q14457 105-130, looked up) [M109A BECN1 BH3D peptide] | – | -3.78 ± 0.693 kcal/mol | – |
| DGGTMENLSRRLQVTGDLFDIMSGQT (peptide, UniProt Q14457 105-130, looked up) [K117Q BECN1 BH3D peptide] | – | -5.11 ± 1.1 kcal/mol | – |
